Laboratory results: ChEMBL document CHEMBL4390663, “Cationic biaryl 1,2,3-triazolyl peptidomimetic amphiphiles: synthesis, antibacterial evaluation and preliminary mechanism of action studies” (Eur J Med Chem, 2019)
Converted amounts (≈) assume the structure as drawn.

Columns and labels:
Staphylococcus aureus [1] = test: Antimicrobial activity against methicillin-resistant Staphylococcus aureus clinical isolate incubated for 18 hrs by CLSI method; assay type: functional
Staphylococcus aureus [2] = test: Antimicrobial activity against vancomycin resistant Staphylococcus aureus NARSA VRS10 incubated for 18 hrs by CLSI method; assay type: functional; conditions: NARSA VRS10, 18 h
Staphylococcus aureus [3] = test: Antimicrobial activity against methicillin-resistant Staphylococcus aureus clinical isolate with reduced daptomycin susceptibility incubated for 18 hrs by CLSI method; assay type: functional
Clostridioides difficile [4] = test: Antibacterial activity against Clostridium difficile NSW132 RT027 incubated for 48 hrs by CLSI method; assay type: functional; conditions: NSW132 RT027, 48 h
How it was run: (§1)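 Broth microdilution per CLSI anaerobe method in pre-reduced (2-4 h) Brucella broth with haemin and vitamin K, 35 °C anaerobically for 48 h. Compounds from 5 mg/mL DMSO stocks, twofold dilutions in water mixed with double-strength broth; final 0.25–128 μg/mL. […] Triplicate; modal MIC read visually as lowest concentration inhibiting growth.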

Streptococcus pneumoniae [5] = test: Antibacterial activity against MDR Streptococcus pneumoniae ATCC 700677 incubated for 18 hrs by CLSI method; assay type: functional; conditions: ATCC 700677, 18 h
Enterococcus faecalis [6] = test: Antibacterial activity against Enterococcus faecalis ATCC 29212 incubated for 24 hrs by CLSI method; assay type: functional; conditions: ATCC 29212, 24 h
Enterococcus faecalis [7] = test: Antimicrobial activity against vancomycin-resistant Enterococcus faecalis clinical isolate incubated for 18 hrs by CLSI method; assay type: functional
Staphylococcus aureus [8] = test: Antimicrobial activity against glycopeptide intermediate susceptible Staphylococcus aureus NRS17 incubated for 18 hrs by CLSI method; assay type: functional; conditions: NRS17, 18 h
Staphylococcus aureus [9] = test: Antimicrobial activity against methicillin-resistant Staphylococcus aureus ATCC 43300 incubated for 18 hrs by CLSI method; assay type: functional; conditions: ATCC 43300, 18 h
Staphylococcus aureus [10] = test: Antimicrobial activity against glycopeptide intermediate susceptible/methicillin-resistant Staphylococcus aureus NRS1 incubated for 18 hrs by CLSI method; assay type: functional; conditions: NRS1, 18 h
Staphylococcus aureus [11] = test: Antibacterial activity against methicillin-resistant Staphylococcus aureus NCTC 10442 incubated for 24 hrs by CLSI method; assay type: functional; conditions: NCTC 10442, 24 h
How it was run: (§2)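 Broth microdilution per CLSI aerobic guidance in Mueller Hinton broth, ambient air, 35 °C for 24 h. DMSO stocks were diluted in water, then serially diluted with double-strength broth inoculum added, for final 0.25–128 μg/mL. […] MIC was read visually as the lowest concentration inhibiting growth; the modal value of triplicates was recorded.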

Staphylococcus aureus [12] = test: Antimicrobial activity against Staphylococcus aureus ATCC 29213 incubated for 24 hrs by CLSI method; assay type: functional; conditions: ATCC 29213, 24 h; how it was run: as §2
Streptococcus pneumoniae [13] = test: Antibacterial activity against Streptococcus pneumoniae ATCC 49619 incubated for 24 hrs by CLSI method; assay type: functional; conditions: ATCC 49619, 24 h
How it was run: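 CLSI broth microdilution in MHB with 2.5% lysed horse blood, 5% CO2, 35 °C, 24 h. Compounds from 5 mg/mL DMSO stocks diluted in water plus double-strength broth; final 0.25–128 μg/mL. […] Triplicate; modal MIC read visually as lowest growth-inhibiting concentration.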

Clostridioides difficile [14] = test: Antibacterial activity against Clostridium difficile ATCC 700057 incubated for 48 hrs by CLSI method; assay type: functional; conditions: ATCC 700057, 48 h; how it was run: as §1
[15] = Haemolytic activity in sheep erythrocytes at 5 ug/ml incubated for 2 hrs under shaking condition relative to control; assay type: ADME, cell-based, Ovis aries, Erythrocyte; conditions: read-out: Activity
How it was run: (§3)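 Compounds in PBS mixed with washed sheep erythrocytes (2% final) at 5 or 50 μg/mL, rocked 2 h at 37 °C, centrifuged; supernatant absorbance at 540 nm. PBS-only value subtracted, then expressed relative to water lysis (100%). Triplicate, means reported.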

Staphylococcus aureus [16] = test: Antimicrobial activity against Staphylococcus aureus ATCC 43300 incubated for 18 hrs by CLSI method; assay type: functional; conditions: ATCC 43300, 18 h
Staphylococcus aureus [17] = test: Induction of cytoplasmic membrane depolarization in Staphylococcus aureus ATCC 29213 at 32 ug/ml incubated for 30 mins by diSC35 staining based fluorescence assay relative to control; assay type: functional
How it was run: (§4)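 Mid-log cells (1.5 McFarland) loaded with 4 µM diSC3(5) in the dark at room temperature: S. aureus in PBS 30 min; E. coli in 5 mM HEPES/20 mM glucose pH 7.2 for 60 min, then 100 mM KCl and 0.5 mM EDTA. Baseline fluorescence (ex 620/em 670 nm) ~8 min, then compound added (final 32 µg/mL S. aureus, 64 µg/mL E. coli), tracked ~30 min.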

Pseudomonas aeruginosa = test: Antimicrobial activity against Pseudomonas aeruginosa ATCC 27853 incubated for 18 hrs by CLSI method; assay type: functional; conditions: ATCC 27853, 18 h
How it was run: (§5)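 Screen run by CO-ADD: mid-log cultures in cation-adjusted MHB, 5 × 10^5 CFU/mL, compounds at up to 32 μg/mL in 1:2 serial dilutions (8 steps), final DMSO ≤0.5%, duplicate. 37 °C for 18 h without shaking; OD600 read against media-only and untreated-bacteria references. MIC = lowest concentration giving ≥80% inhibition; colistin standard.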

Escherichia coli [18] = test: Induction of plasma membrane permeabilization in Escherichia coli NCTC 10418 at 32 ug/ml measured for 30 mins by propidium iodide staining based fluorescence assay relative to control; assay type: functional
How it was run: (§6)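 Mid-log cells (1.5 McFarland) with 4 µM propidium iodide, dark, room temperature: S. aureus in PBS 30 min; E. coli in 5 mM HEPES/20 mM glucose pH 7.2 for 60 min, then 100 mM KCl and 0.5 mM EDTA. Fluorescence (ex 544/em 615 nm) read ~8 min baseline, then ~30 min after compound at 32 µg/mL final.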

[19] = Haemolytic activity in sheep erythrocytes at 50 ug/ml incubated for 2 hrs under shaking condition relative to control; assay type: ADME, cell-based, Ovis aries, Erythrocyte; conditions: read-out: Activity; how it was run: as §3
Acinetobacter baumannii [20] = test: Antimicrobial activity against Acinetobacter baumannii ATCC 19606 incubated for 18 hrs by CLSI method; assay type: functional; conditions: ATCC 19606 = CIP 70.34 = JCM 6841, 18 h; how it was run: as §5
Staphylococcus aureus [21] = test: Induction of plasma membrane permeabilization in Staphylococcus aureus ATCC 29213 at 32 ug/ml measured for 30 mins by propidium iodide staining based fluorescence assay relative to control; assay type: functional; how it was run: as §6
Escherichia coli [22] = test: Antibacterial activity against Escherichia coli ATCC 25922 incubated for 18 hrs by CLSI method; assay type: functional; conditions: ATCC 25922, 18 h; how it was run: as §5
[23] = Cytotoxicity against human HEK293 cells assessed as reduction in cell growth incubated for 20 hrs by resazurin dye-based fluorometric assay
How it was run: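 HEK293 cells, 5000 per well in DMEM + 10% FBS, exposed to compounds (top 32 μg/mL, 1:2 serial dilution ×8, ≤0.5% DMSO, duplicate) for 20 h at 37 °C, 5% CO2. Resazurin added (2.3 μg/mL final), 3 h further; fluorescence ex 560/em 590 nm. CC50 from sigmoidal dose-response fit against log concentration; tamoxifen standard.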

Klebsiella pneumoniae = test: Antibacterial activity against Klebsiella pneumoniae 700603 incubated for 18 hrs by CLSI method; assay type: functional; conditions: Klebsiella pneumoniae, 700603, 18 h; how it was run: as §5
Escherichia coli [24] = test: Induction of cytoplasmic membrane depolarization in Escherichia coli NCTC 10418 at 64 ug/ml incubated for 30 mins by diSC35 staining based fluorescence assay relative to control; assay type: functional; how it was run: as §4
Clostridioides difficile [25] = test: Antimicrobial activity against Clostridium difficile incubated for 24 hrs by broth microdilution method; assay type: functional
Acinetobacter baumannii [26] = test: Antimicrobial activity against Acinetobacter baumannii incubated for 24 hrs by broth microdilution method; assay type: functional
Staphylococcus aureus [27] = test: Antimicrobial activity against methicillin-resistant Staphylococcus aureus incubated for 24 hrs by broth microdilution method; assay type: functional; how it was run: as §2
Enterococcus faecalis [28] = test: Antimicrobial activity against vancomycin-resistant Enterococcus faecalis incubated for 24 hrs by broth microdilution method; assay type: functional

`CC(C)CCOc1ccc2ccccc2c1-c1c(OCc2cn(C[C@@H](CCCCN)NC(=O)[C@@H](CCCNC(=N)N)NC(=O)Cc3ccc4c(c3)OCO4)nn2)ccc2ccccc12.Cl.Cl` gave an MIC (Staphylococcus aureus [1]) of 4 µg/mL, an MIC (Staphylococcus aureus [2]) of 4 µg/mL and an MIC (Staphylococcus aureus [3]) of 4 µg/mL. For the same compound, the MIC (Clostridioides difficile [4]) was 32 µg/mL, the MIC (Streptococcus pneumoniae [5]) was 2 µg/mL and the MIC (Enterococcus faecalis [6]) was 4 µg/mL. It also gave an MIC (Enterococcus faecalis [7]) of 2 µg/mL, an MIC (Staphylococcus aureus [8]) of 4 µg/mL and an MIC (Staphylococcus aureus [9]) of 2 µg/mL. The MIC (Staphylococcus aureus [10]) was 2 to 4 µg/mL, the MIC (Staphylococcus aureus [11]) was 4 µg/mL and the MIC (Staphylococcus aureus [12]) was 4 µg/mL. The MIC (Streptococcus pneumoniae [13]) was 4 µg/mL and the MIC (Clostridioides difficile [14]) was 8 µg/mL.
Compound `CC(C)CCOc1ccccc1-c1ccccc1OCc1cn(C[C@@H](CCCCN)NC(=O)CCc2ccccc2)nn1.Cl` has a hemolysis at 2 h, 5 ug/ml [15] of 0.2%, an MIC (Clostridioides difficile [4]) of 16 µg/mL and an MIC (Staphylococcus aureus [16]) of 16 µg/mL. For the same compound, the MIC (Enterococcus faecalis [6]) was 8 µg/mL, the Activity (Staphylococcus aureus [17]) was 120 - 180% and the MIC (Pseudomonas aeruginosa) was 32 µg/mL. For the same compound, the Activity (Escherichia coli [18]) was 75%, the hemolysis at 2 h, 50 ug/ml [19] was 101% and the MIC (Staphylococcus aureus [11]) was 4 µg/mL. The MIC (Staphylococcus aureus [12]) was 8 µg/mL, the MIC (Acinetobacter baumannii [20]) was over 32 µg/mL and the Activity (Staphylococcus aureus [21]) was 600%. The MIC (Escherichia coli [22]) was 32 µg/mL, the MIC (Streptococcus pneumoniae [13]) was 8 µg/mL and the CC50 at 20 h [23] was 4.8 µg/mL. The MIC (Klebsiella pneumoniae) was 32 µg/mL, the Activity (Escherichia coli [24]) was 460 - 900% and the MIC (Clostridioides difficile [14]) was 8 µg/mL.
Compound `CC(C)CCOc1ccc2ccccc2c1-c1c(OCC(=O)N[C@H](CCCCN)C(=O)N[C@H](CCCNC(=N)N)Cn2cc(CC3CCCCC3)nn2)ccc2ccccc12.Cl.Cl` has an MIC (Clostridioides difficile [25]) of 4 µg/mL, an MIC (Acinetobacter baumannii [26]) of 4 µg/mL and a hemolysis at 2 h, 50 ug/ml [19] of 78%. For the same compound, the MIC (Staphylococcus aureus [27]) was 2 µg/mL and the MIC (Enterococcus faecalis [28]) was 4 µg/mL.
For `CCCCCCCCCC(=O)N[C@@H](Cc1c[nH]c2ccccc12)C(=O)N[C@H](CC(N)=O)C(=O)N[C@@H](CC(=O)O)C(=O)N[C@@H]1C(=O)NCC(=O)N[C@@H](CCCN)C(=O)N[C@@H](CC(=O)O)C(=O)N[C@H](C)C(=O)N[C@@H](CC(=O)O)C(=O)NCC(=O)N[C@H](CO)C(=O)N[C@@H]([C@H](C)CC(=O)O)C(=O)N[C@@H](CC(=O)c2ccccc2N)C(=O)O[C@@H]1C`, the MIC (Staphylococcus aureus [1]) was 2 µg/mL (≈ 1.23 µM), the MIC (Staphylococcus aureus [2]) was 2 µg/mL (≈ 1.23 µM) and the MIC (Staphylococcus aureus [3]) was 4 µg/mL (≈ 2.47 µM). For the same compound, the MIC (Streptococcus pneumoniae [5]) was 1 to 2 µg/mL (≈ 0.617 to 1.23 µM), the MIC (Enterococcus faecalis [7]) was 8 µg/mL (≈ 4.94 µM) and the MIC (Staphylococcus aureus [8]) was 8 µg/mL (≈ 4.94 µM). The MIC (Staphylococcus aureus [9]) was 0.5 to 1 µg/mL (≈ 0.309 to 0.617 µM) and the MIC (Staphylococcus aureus [10]) was 8 µg/mL (≈ 4.94 µM).
